Data taken from ChEMBL document CHEMBL1150363, “Synthesis, ligand-receptor modeling studies and pharmacological evaluation of novel 4-modified-2-aryl-1,2,4-triazolo[4,3-a]quinoxalin-1-one derivatives as potent and selective human A3 adenosine receptor antagonists” (Bioorg Med Chem, 2008).
pKi: −log10 of the molar value.

Legend:
Bos taurus = species: Bos taurus; test: Displacement of [3H]CGS21680 from adenosine A2A receptor in bovine brain membrane at 10 uM; format: cell membranes
Summary of the method: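 Bovine striatal membranes, [3H]CGS 21680 (Kd 14 nM). Five displacer concentrations in triplicate, non-linear regression IC50, Cheng-Prusoff Ki, four assays. Single-point data are % inhibition at 10 µM.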

Adenosine receptor A3 = target: T1, Adenosine receptor A3 (Homo sapiens, UniProt P0DMS8); test: Displacement of [125I]AB-MECA from human cloned adenosine A3 receptor expressed in CHO cells; format: cell-based
T1 sequence (P0DMS8 whole entry): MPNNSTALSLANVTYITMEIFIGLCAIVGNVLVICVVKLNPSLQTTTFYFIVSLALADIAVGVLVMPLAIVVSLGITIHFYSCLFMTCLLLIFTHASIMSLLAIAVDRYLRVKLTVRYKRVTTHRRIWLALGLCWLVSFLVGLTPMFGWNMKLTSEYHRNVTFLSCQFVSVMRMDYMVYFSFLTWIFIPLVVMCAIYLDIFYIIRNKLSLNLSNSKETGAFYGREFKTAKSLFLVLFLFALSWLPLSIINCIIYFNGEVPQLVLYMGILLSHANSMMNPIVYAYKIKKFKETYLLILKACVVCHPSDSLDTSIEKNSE
Summary of the method: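 CHO cells stably expressing hA3. IC50 by non-linear regression over five displacer concentrations in triplicate, converted to Ki by Cheng-Prusoff. Ki values are means of four assays.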

[1] = target: T2, Adenosine receptor A1 (Bos taurus) (UniProt P28190); test: Displacement of [125I]DPCPX from adenosine A1 receptor in bovine brain membrane at 10 uM; format: cell membranes; details: in the assay text read “[3H]DPCPX” for “[125I]DPCPX”
T2 sequence (whole entry): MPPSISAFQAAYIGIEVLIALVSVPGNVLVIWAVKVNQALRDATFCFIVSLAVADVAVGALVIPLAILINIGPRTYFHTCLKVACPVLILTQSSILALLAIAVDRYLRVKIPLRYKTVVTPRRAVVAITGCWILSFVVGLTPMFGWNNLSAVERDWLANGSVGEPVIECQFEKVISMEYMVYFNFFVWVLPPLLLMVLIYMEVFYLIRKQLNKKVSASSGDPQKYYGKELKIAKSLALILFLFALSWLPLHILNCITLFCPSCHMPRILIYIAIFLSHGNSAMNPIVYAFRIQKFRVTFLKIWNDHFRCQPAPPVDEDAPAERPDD
Summary of the method: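 Bovine cerebral cortical membranes, [3H]DPCPX (Kd 0.3 nM). IC50 from five displacer concentrations in triplicate, Ki by Cheng-Prusoff, means of four assays. Single-point data are % inhibition of specific binding at 10 µM.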

Adenosine receptor A2a [2] = target: T3, Adenosine receptor A2a (Homo sapiens, UniProt P29274); test: Displacement of [125I]NECA from human adenosine A2A receptor expressed in CHO cells at 10uM; format: cell-based; details: in the assay text read “[3H]NECA” for “[125I]NECA”
Summary of the method: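 hA2A stably expressed in CHO cells. Radioligand [3H]NECA (Kd 30 nM). Percentage inhibition of specific binding measured at 10 µM.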

Adenosine receptor A1 [3] = target: T4, Adenosine receptor A1 (Bos taurus, UniProt P28190); test: Displacement of [3H]DPCPX from adenosine A1 receptor in bovine brain membrane
T4 sequence (P28190 whole entry): T2 sequence (whole entry)

Adenosine receptor A1 [4] = target: T5, Adenosine receptor A1 (Homo sapiens, UniProt P30542); test: Displacement of [3H]DPCPX from human cloned adenosine A1 receptor expressed in CHO cells
T5 sequence (P30542 whole entry): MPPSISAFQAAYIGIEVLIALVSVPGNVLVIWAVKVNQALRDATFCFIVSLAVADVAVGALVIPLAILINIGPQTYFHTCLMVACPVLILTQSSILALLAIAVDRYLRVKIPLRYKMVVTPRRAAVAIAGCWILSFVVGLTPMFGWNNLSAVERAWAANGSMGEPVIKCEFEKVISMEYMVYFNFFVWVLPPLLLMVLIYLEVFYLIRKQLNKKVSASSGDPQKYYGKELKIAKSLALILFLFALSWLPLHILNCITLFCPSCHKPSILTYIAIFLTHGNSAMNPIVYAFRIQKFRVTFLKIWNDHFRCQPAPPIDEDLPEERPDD

[5] = target: T6, Adenosine receptor A1 (Homo sapiens) (UniProt P30542); test: Displacement of [3H]DPCPX from human cloned adenosine A1 receptor expressed in CHO cells at 10 uM
T6 sequence (whole entry): T5 sequence (P30542 whole entry)

[6] = Displacement of [3H]CGS21680 from adenosine A2A receptor in bovine brain membrane; format: cell membranes, Bos taurus
[7] = target: T7, Adenosine receptor A3 (Homo sapiens) (UniProt P0DMS8); test: Displacement of [125I]AB-MECA from human cloned adenosine A3 receptor expressed in CHO cells at 1 uM; format: cell-based
T7 sequence (whole entry): T1 sequence (P0DMS8 whole entry)
Summary of the method: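 CHO cells stably expressing hA3. Displacement of [125I]AB-MECA (Kd 1.4 nM). IC50 by non-linear regression over five displacer concentrations in triplicate, converted to Ki by Cheng-Prusoff. Ki values are means of four assays. Single-point data are % inhibition of specific binding at 1 µM.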

Adenosine receptor A2a [8] = target: T3, Adenosine receptor A2a; test: Displacement of [3H]NECA from human cloned adenosine A2A receptor expressed in CHO cells

T3 sequence (P29274 whole entry): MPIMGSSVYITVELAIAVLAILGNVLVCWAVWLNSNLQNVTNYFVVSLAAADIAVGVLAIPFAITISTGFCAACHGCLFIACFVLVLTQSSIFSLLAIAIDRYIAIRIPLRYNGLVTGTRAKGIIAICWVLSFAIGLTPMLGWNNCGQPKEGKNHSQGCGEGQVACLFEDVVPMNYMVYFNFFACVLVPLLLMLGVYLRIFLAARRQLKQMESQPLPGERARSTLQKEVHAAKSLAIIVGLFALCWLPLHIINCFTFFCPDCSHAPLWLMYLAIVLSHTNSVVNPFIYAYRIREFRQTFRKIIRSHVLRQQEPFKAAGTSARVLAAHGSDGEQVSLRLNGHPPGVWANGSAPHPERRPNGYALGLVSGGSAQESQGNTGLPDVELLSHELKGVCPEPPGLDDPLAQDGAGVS

SMILES | Activity (Bos taurus) [%] | pKi (Adenosine receptor A3) | Activity [1] [%] | Activity (Adenosine receptor A2a [2]) [%] | pKi (Adenosine receptor A1 [3]) | pKi (Adenosine receptor A1 [4]) | Activity [5] [%] | pKi [6] | Activity [7] [%] | pKi (Adenosine receptor A2a [8])
COc1ccc(-n2nc3c(N(S(C)(=O)=O)S(C)(=O)=O)nc4ccccc4n3c2=O)cc1 | 17 | 6.41 | 6.2 |  |  |  |  |  |  | 
COc1ccc(-n2nc3c(NS(=O)(=O)c4ccccc4)nc4ccccc4n3c2=O)cc1 | 16 | 8.66 |  | 23 | 5.33 | 5.57 |  |  |  | 
O=c1n(-c2ccccc2)nc2c(OCc3ccccc3)nc3ccccc3n12 | 19 | 7.68 |  | 10 | 7.26 |  | 46 |  |  | 
CCCn1c(=O)c2[nH]c(C3CCCC3)nc2n(CCC)c1=O [1,3-DIPROPYL-8-CYCLOPENTYLXANTHINE [DPCPX]] |  |  |  |  |  |  |  | 6.47 |  | 
O=c1n(-c2ccccc2)nc2c(NS(=O)(=O)c3ccccc3)nc3c([N+](=O)[O-])cccc3n12 | 25 | 7.00 |  |  | 6.68 |  |  |  |  | 
COC(=O)c1ccc(C(=O)Nc2nc3ccccc3n3c(=O)n(-c4ccc(OC)cc4)nc23)cc1 | 41 | 5.86 | 30.5 |  |  |  |  |  |  | 
O=C(NC(=O)c1ccccc1)Nc1nc2ccccc2n2c(=O)n(-c3ccccc3)nc12 |  | 5.89 |  |  | 7.00 |  |  | 6.42 |  | 
O=C(NCc1ccccc1)Nc1nc2c([N+](=O)[O-])cccc2n2c(=O)n(-c3ccccc3)nc12 | 46.5 | 7.20 |  | 20 | 8.34 |  | 4 |  |  | 
O=C(Nc1cccc(I)c1)Nc1nc2ccccc2n2c(=O)n(-c3ccccc3)nc12 |  | 6.02 |  |  | 6.44 |  |  | 5.74 |  | 
O=C(Nc1nc2ccccc2n2c(=O)n(-c3ccccc3)nc12)c1ccccc1 | 53 |  |  |  |  |  |  |  |  | 
O=C(Nc1nc2ccccc2n2c(=O)n(-c3ccccc3)nc12)c1cccc(I)c1 | 35 |  |  |  | 6.33 |  |  |  | 36 | 
COc1ccc(-n2nc3c(NS(C)(=O)=O)nc4ccccc4n3c2=O)cc1 | 0 | 6.31 | 6 |  |  |  |  |  |  | 
O=C(Nc1nc2ccccc2n2c(=O)n(-c3ccccc3)nc12)c1ccncc1 |  | 8.21 |  |  | 7.24 | 5.62 |  | 6.09 |  | 6.73
COc1ccc(-n2nc3c(NC(=O)c4ccncc4)nc4ccccc4n3c2=O)cc1 | 44 | 7.17 |  |  | 6.63 | 6.11 |  |  |  | 6.40
COc1ccc(-n2nc3c(OCc4ccccc4)nc4ccccc4n3c2=O)cc1 | 41 | 8.19 | 53 | 4 |  |  | 54 |  |  | 
O=C(NCc1ccccc1)Nc1nc2ccccc2n2c(=O)n(-c3ccccc3)nc12 |  | 7.08 |  |  | 8.39 | 7.91 |  | 6.76 |  | 6.80
O=c1n(-c2ccccc2)nc2c(NS(=O)(=O)c3ccccc3)nc3ccccc3n12 | 35 | 7.49 |  | 27 | 6.80 |  | 0 |  |  | 
CS(=O)(=O)Nc1nc2ccccc2n2c(=O)n(-c3ccccc3)nc12 | 32 | 5.85 |  |  | 6.79 |  |  |  |  | 
COc1ccc(-n2nc3c(NC(=O)NCc4ccccc4)nc4ccccc4n3c2=O)cc1 | 12 | 7.19 |  | 23 | 7.68 | 5.38 |  |  |  | 
CS(=O)(=O)Nc1nc2c([N+](=O)[O-])cccc2n2c(=O)n(-c3ccccc3)nc12 | 25 |  |  |  | 5.55 |  |  |  | 37 | 
COC(=O)c1ccc(C(=O)Nc2nc3ccccc3n3c(=O)n(-c4ccccc4)nc23)cc1 | 36 |  |  |  | 6.97 |  |  |  | 41 | 
O=C(Nc1nc2c([N+](=O)[O-])cccc2n2c(=O)n(-c3ccccc3)nc12)c1ccncc1 | 22 |  | 37.5 |  |  |  |  |  | 0 | 
